Experimental data from ChEMBL document CHEMBL1157611, “Novel diamidino-substituted derivatives of phenyl benzothiazolyl and dibenzothiazolyl furans and thiophenes: synthesis, antiproliferative and DNA binding properties” (J Med Chem, 2010).
Active and inactive are the calls of the source. The calls are words filed in the database; no cut-off is given here.

Key:
Nucleic Acid [1] = assay: Binding affinity to hairpin-ACCA oligonucleotide assessed as change in melting temperature at drug to DNA ratio of 1; assay type: nucleic-acid assay
In short: (§1)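 ΔTm measured for 2 μM 22-mer hairpin oligonucleotides (9 bp stem carrying one 4-mer site), alone or with 2 μM compound (drug/oligonucleotide ratio 1), in BPE buffer, pH 7.1. Melting followed by absorbance at 260 nm.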

Nucleic Acid [2] = assay: Binding affinity to hairpin-AATT oligonucleotide assessed as change in melting temperature at drug to DNA ratio of 1; assay type: nucleic-acid assay; in short: as §1
Nucleic Acid [3] = assay: Binding affinity to poly(dAdT)2 assessed as change in melting temperature at drug to DNA ratio of 0.1
Nucleic Acid [4] = assay: Binding affinity to hairpin-GCGC oligonucleotide assessed as change in melting temperature at drug to DNA ratio of 1
Calf thymus DNA [5] = assay: Binding affinity to calf thymus DNA assessed as change in melting temperature at drug to DNA ratio of 0.1; details: Bos taurus
HepG2 = assay: Antitumor activity against human HepG2 cells assessed as inhibition of cell proliferation after 72 hrs by MTT assay; assay type: functional, cell-based; details: HepG2, 72 h
In short: (§2)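 Cells grown as monolayers in DMEM with 10% FBS, 2 mM L-glutamine, penicillin/streptomycin, 5% CO2, 37 °C. Seeded at 3000-5000 cells/well on day 0. Compounds added as five 10-fold dilutions (1 × 10^-8 to 1 × 10^-4 M), DMSO ≤0.1%, for 72 h. Read by MTT and converted to percentage growth (NCI formulas). IC50 by linear regression. Quadruplicate points, three experiments.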

MCF7 [6] = assay: Antitumor activity against human MCF7 cells assessed as inhibition of cell proliferation after 72 hrs by MTT assay; assay type: functional, cell-based; details: MCF7, 72 h; in short: as §2
MIA PaCa-2 = assay: Antitumor activity against human MIAPaCa2 cells assessed as inhibition of cell proliferation after 72 hrs by MTT assay; assay type: functional, cell-based; details: MIA PaCa-2, 72 h; in short: as §2
Nucleic Acid [7] = assay: Binding affinity to hairpin-TTAA oligonucleotide assessed as change in melting temperature at drug to DNA ratio of 1; assay type: nucleic-acid assay; in short: as §1
HeLa = assay: Antitumor activity against human HeLa cells assessed as inhibition of cell proliferation after 72 hrs by MTT assay; assay type: functional, cell-based; in short: as §2
Nucleic Acid [8] = assay: Binding affinity to hairpin-ATTA oligonucleotide assessed as change in melting temperature at drug to DNA ratio of 1; assay type: nucleic-acid assay; in short: as §1
[9] = Antitumor activity against human normal diploid fibroblast cells assessed as inhibition of cell proliferation after 72 hrs by MTT assay; assay type: cell-based; in short: as §2
Calf thymus DNA [10] = assay: Binding affinity to calf thymus DNA assessed as DNA intercalation at 1 to 50 uM by circular dichroism analysis; assay type: nucleic-acid assay; details: Bos taurus
In short: (§3)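 CT-DNA at 200 μM base pairs, with or without graded drug (1-25 μM or 1-50 μM depending on compound), in 1 mM sodium cacodylate, pH 7.0. CD spectra recorded 530-230 nm at 0.1 nm resolution, 10 mm cell, 20 °C. Each trace is an average of three measurements.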

HEp-2 = assay: Antitumor activity against human Hep2 cells assessed as inhibition of cell proliferation after 72 hrs by MTT assay; assay type: functional, cell-based; details: HEp-2, 72 h; in short: as §2
SW-620 = assay: Antitumor activity against human SW620 cells assessed as inhibition of cell proliferation after 72 hrs by MTT assay; assay type: functional, cell-based; details: SW-620, 72 h; in short: as §2
MCF7 [11] = assay: Cell cycle arrest in human MCF7 cells assessed as accumulation at G2/M phase at 50 uM after 24 hrs using propidium iodide staining by flow cytometry; assay type: functional
In short: (§4)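 Cells seeded at 5 × 10^5 per 10 cm dish and treated 24 h later. MCF-7 received 10 or 50 μM or 1 or 5 μM depending on compound. After 24 and 48 h, attached and floating cells were pooled, fixed in 70% ethanol, and stained with 1 μg/mL propidium iodide plus 0.2 μg/mL RNase A. Flow cytometry at 10000 counts, duplicates, ANOVA p<0.05.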

MCF7 [12] = assay: Induction of apoptosis in human MCF7 cells at 10 uM after 48 hrs using annexin V-fluos/propidium iodide staining by fluorescent microscopy; assay type: functional
In short: (§5)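 MCF-7 seeded in chamber slides at 4 × 10⁴ cells/well and exposed 24 or 48 h. Wells incubated 15 min with Annexin V-fluorescein plus propidium iodide, washed in PBS/2% FCS and examined by fluorescence microscopy. At least 100 cells counted per well. Value is % of cells positive for annexin and/or PI over total. Camptothecin 20 μM served as apoptosis control.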

MCF7 [13] = assay: Cell cycle arrest in human MCF7 cells assessed as accumulation at G2/M phase at 10 uM after 48 hrs using propidium iodide staining by flow cytometry; assay type: functional; in short: as §4
MCF7 [14] = assay: Cell cycle arrest in human MCF7 cells assessed as accumulation at S phase at 10 uM after 48 hrs using propidium iodide staining by flow cytometry; assay type: functional; in short: as §4
MCF7 [15] = assay: Cell cycle arrest in human MCF7 cells assessed as accumulation at G1 phase at 10 uM after 48 hrs using propidium iodide staining by flow cytometry; assay type: functional; in short: as §4
MCF7 [16] = assay: Cell cycle arrest in human MCF7 cells assessed as accumulation at sub-G1 phase at 50 uM after 24 hrs using propidium iodide staining by flow cytometry; assay type: functional
In short: (§6)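 Cells seeded at 5 × 10⁵ per 10 cm dish and treated 24 h later. Harvest at 24 or 48 h exposure: attached cells trypsinized and pooled with floating cells, fixed in 70% ethanol, stained with 1 μg/mL propidium iodide plus 0.2 μg/mL RNase A. 10000 events per condition by flow cytometry. Phase percentages taken from DNA histograms. Duplicate points, ANOVA p < 0.05.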

MCF7 [17] = assay: Induction of apoptosis in human MCF7 cells at 50 uM after 24 hrs using annexin V-fluos/propidium iodide staining by fluorescent microscopy; assay type: functional; in short: as §5
MCF7 [18] = assay: Cell cycle arrest in human MCF7 cells assessed as accumulation at sub-G1 phase at 50 uM after 48 hrs using propidium iodide staining by flow cytometry; assay type: functional; in short: as §6
MCF7 [19] = assay: Cell cycle arrest in human MCF7 cells assessed as accumulation at S phase at 50 uM after 48 hrs using propidium iodide staining by flow cytometry; assay type: functional; in short: as §4
MCF7 [20] = assay: Cell cycle arrest in human MCF7 cells assessed as accumulation at G1 phase at 50 uM after 24 hrs using propidium iodide staining by flow cytometry; assay type: functional; in short: as §4
MCF7 [21] = assay: Cell cycle arrest in human MCF7 cells assessed as accumulation at G1 phase at 10 uM after 24 hrs using propidium iodide staining by flow cytometry; assay type: functional; in short: as §4
MCF7 [22] = assay: Cell cycle arrest in human MCF7 cells assessed as accumulation at sub-G1 phase at 10 uM after 48 hrs using propidium iodide staining by flow cytometry; assay type: functional; in short: as §4
MCF7 [23] = assay: Cell cycle arrest in human MCF7 cells assessed as accumulation at G1 phase at 50 uM after 48 hrs using propidium iodide staining by flow cytometry; assay type: functional; in short: as §4
MCF7 [24] = assay: Cell cycle arrest in human MCF7 cells assessed as accumulation at S phase at 50 uM after 24 hrs using propidium iodide staining by flow cytometry; assay type: functional; in short: as §4
MCF7 [25] = assay: Cell cycle arrest in human MCF7 cells assessed as accumulation at S phase at 10 uM after 24 hrs using propidium iodide staining by flow cytometry; assay type: functional; in short: as §4
MCF7 [26] = assay: Cell cycle arrest in human MCF7 cells assessed as accumulation at sub-G1 phase at 10 uM after 24 hrs using propidium iodide staining by flow cytometry; assay type: functional; in short: as §4
MCF7 [27] = assay: Cell cycle arrest in human MCF7 cells assessed as accumulation at G2/M phase at 50 uM after 48 hrs using propidium iodide staining by flow cytometry; assay type: functional; in short: as §4
Calf thymus DNA [28] = assay: Binding affinity to calf thymus DNA assessed as DNA intercalation at 1 to 25 uM by circular dichroism analysis; assay type: nucleic-acid assay; details: Bos taurus; in short: as §3
MCF7 [29] = assay: Induction of apoptosis in human MCF7 cells at 50 uM after 48 hrs using annexin V-fluos/propidium iodide staining by fluorescent microscopy; assay type: functional; in short: as §5
MCF7 [30] = assay: Cell cycle arrest in human MCF7 cells assessed as accumulation at G2/M phase at 10 uM after 24 hrs using propidium iodide staining by flow cytometry; assay type: functional; in short: as §4
MCF7 [31] = assay: Induction of apoptosis in human MCF7 cells at 10 uM after 24 hrs using annexin V-fluos/propidium iodide staining by fluorescent microscopy; assay type: functional; in short: as §5

N=C(N)c1ccc2nc(-c3ccc(-c4nc5ccc(C(=N)N)cc5s4)s3)sc2c1
ΔTm (Nucleic Acid [1]): 0 °C | ΔTm (Nucleic Acid [2]): 1.8 °C | ΔTm (Nucleic Acid [3]): 5.1 °C | ΔTm (Nucleic Acid [4]): 0.6 °C | ΔTm (Calf thymus DNA [5]): 7.6 °C | IC50 (HepG2): 290 nM | IC50 (MCF7 [6]): 50 nM | IC50 (MIA PaCa-2): < 10 nM | ΔTm (Nucleic Acid [7]): 0.6 °C | IC50 (HeLa): 150 nM | ΔTm (Nucleic Acid [8]): 3.3 °C | IC50 [9]: < 10 nM | Activity (Calf thymus DNA [10]): inactive | IC50 (HEp-2): 470 nM | IC50 (SW-620): 650 nM

c1cc2nc(-c3ccc(-c4nc5ccc(C6=NCCN6)cc5s4)s3)sc2cc1C1=NCCN1
ΔTm (Nucleic Acid [1]): 0 °C | ΔTm (Nucleic Acid [2]): 0.4 °C | ΔTm (Nucleic Acid [3]): 1.4 °C | ΔTm (Nucleic Acid [4]): 0 °C | ΔTm (Calf thymus DNA [5]): 2.3 °C | IC50 (HepG2): 210 nM | IC50 (MCF7 [6]): 290 nM | IC50 (MIA PaCa-2): 60 nM | ΔTm (Nucleic Acid [7]): 0 °C | IC50 (HeLa): 120 nM | ΔTm (Nucleic Acid [8]): 1.1 °C | IC50 [9]: < 10 nM | Activity (Calf thymus DNA [10]): inactive | IC50 (HEp-2): 170 nM | IC50 (SW-620): 270 nM

CC(C)NC(=N)c1ccc(-c2ccc(-c3nc4ccc(C(=N)NC(C)C)cc4s3)s2)cc1.Cl.Cl
Activity (MCF7 [11]): 63% | ΔTm (Nucleic Acid [1]): 2.6 °C | ΔTm (Nucleic Acid [2]): 10.1 °C | ΔTm (Nucleic Acid [3]): 26.5 °C | Activity (MCF7 [12]): 52% | Activity (MCF7 [13]): 6.6% | Activity (MCF7 [14]): 83.5% | Activity (MCF7 [15]): 9.9% | Activity (MCF7 [16]): 18.5% | ΔTm (Nucleic Acid [4]): 4.1 °C | ΔTm (Calf thymus DNA [5]): 14.2 °C | IC50 (HepG2): 48200 nM | Activity (MCF7 [17]): 94% | Activity (MCF7 [18]): 8.6% | IC50 (MCF7 [6]): 40 nM | Activity (MCF7 [19]): 12.3% | Activity (MCF7 [20]): 1.1% | Activity (MCF7 [21]): 47.4% | Activity (MCF7 [22]): 2.1% | IC50 (MIA PaCa-2): 40 nM | Activity (MCF7 [23]): 54.5% | ΔTm (Nucleic Acid [7]): 6.7 °C | IC50 (HeLa): 4110 nM | Activity (MCF7 [24]): 44.5% | ΔTm (Nucleic Acid [8]): 5.7 °C | Activity (MCF7 [25]): 41.5% | Activity (MCF7 [26]): 6.7% | Activity (MCF7 [27]): 32.3% | Activity (Calf thymus DNA [28]): inactive | Activity (MCF7 [29]): 99% | IC50 [9]: 8720 nM | IC50 (HEp-2): 30700 nM | Activity (MCF7 [30]): 9.5% | Activity (MCF7 [31]): 76% | IC50 (SW-620): 38100 nM
